ChEMBL document CHEMBL1817640, “Synthesis, trypanocidal activity and molecular modeling studies of 2-alkylaminomethylquinoline derivatives” (Eur J Med Chem, 2011)
Active and inactive are the calls of the source. The calls are words filed in the database; no cut-off is given here.

Legend:
Trypanosoma cruzi [1] = experiment: Trypanocidal activity against epimastigote form of Trypanosoma cruzi assessed as [3H]thymidine uptake after 72 hrs by liquid scintillation counter; format: functional, organism-based
In short: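 RA-strain epimastigotes grown in biphasic medium at 26 °C, adjusted to 1.5 × 10⁶/mL. Cultured 72 h with compound at 100, 50, 10, 5, 1 and 0.5 (final). Benznidazole 5–20 as positive control. Growth measured by [³H]thymidine uptake. % inhibition = 100 − (cpm treated/cpm untreated × 100); IC50 estimated from this.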

Trypanosoma cruzi [2] = experiment: Trypanocidal activity against bloodstream trypomastigote form of Trypanosoma cruzi after 24 hrs; format: functional, organism-based
In short: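 Trypomastigotes were taken by cardiac puncture from infected CF1 mice at peak parasitemia (day 15). Blood was diluted in complete RPMI to 1.5 × 10⁶ parasites/mL and seeded in duplicate with compound at 0.5–100 final concentration; benznidazole served as control drug. After 24 h incubation at 4 °C, surviving parasites were counted in a Neubauer chamber.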

Trypanosoma cruzi [3] = experiment: Trypanocidal activity against intracellular amastigotes form of Trypanosoma cruzi expressing beta-galactosidase infected in mouse J774 cells on day 7; format: functional, organism-based; details: J774, 168 h
In short: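 Host cells infected with β-galactosidase-expressing trypomastigotes at a 10:1 parasite:cell ratio. After 24 h, washed twice with PBS, then compound added at 0.5–100 in phenol-red-free complete RPMI, duplicates. Uninfected and infected controls included. Developed with CPRG (100 final) plus 1% Nonidet P-40 for 4–6 h at 37 °C, read at A570. % inhibition relative to untreated infected cells; IC50 estimated.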

[4] = Cytotoxicity against african green monkey COS7 cells after 24 hrs by MTT assay; format: cell-based; details: chlorocebus aethiops, COS-7 cells
[5] = Selectivity index, ratio of CC50 for african green monkey COS7 cells to IC50 for bloodstream trypomastigote form of Trypanosoma cruzi; format: functional, COS-7
In short: (§1)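 SI = CC50 divided by the IC50 against trypomastigotes or amastigotes, respectively.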

[6] = Selectivity index, ratio of CC50 for african green monkey COS7 cells to IC50 for intracellular amastigotes form of Trypanosoma cruzi; format: functional, COS-7; in short: as §1
Trypanosoma cruzi [7] = experiment: Antitrypanosomal activity against bloodstream trypomastigote form of Trypanosoma cruzi RA infected in C3H/HeN mouse assessed as reduction in parasites at 1 mg/kg administered 5 days after infection for 10 consecutive days relative to untreated control; format: functional
Trypanosoma cruzi [8] = experiment: Antitrypanosomal activity against bloodstream trypomastigote form of Trypanosoma cruzi RA infected in C3H/HeN mouse assessed as decrease in parasitemia at 1 mg/kg administered 5 days after infection for 10 consecutive days measured on day 14 relative to untreated control; format: functional, organism-based; parameters: dose 1 mg/kg

## CCOC(=O)c1c(CN2CCN(C)CC2)nc2ccc(Cl)cc2c1-c1ccccc1
Trypanosoma cruzi [1]
  IC50: 11.8 µM
Trypanosoma cruzi [2]
  IC50: 6.4 µM
Trypanosoma cruzi [3]
  IC50: 10.4 µM
[4]
  CC50 at 24 h: 35.9 µM
[5]
  Ratio CC50/IC50: 5.6
[6]
  Ratio CC50/IC50: 3.5

## O=C(Cn1ccnc1[N+](=O)[O-])NCc1ccccc1 [BENZNIDAZOLE]
Trypanosoma cruzi [1]
  IC50: 5.8 µM
Trypanosoma cruzi [2]
  IC50: 34.1 µM
Trypanosoma cruzi [3]
  IC50: 3.6 µM
[4]
  CC50 at 24 h: 706 µM
[5]
  Ratio CC50/IC50: 20.7
[6]
  Ratio CC50/IC50: 196.1

## CCOC(=O)c1c(CCl)nc2ccc(Cl)cc2c1-c1ccccc1
Trypanosoma cruzi [1]
  IC50: 31.4 µM

## CC(O)CNCc1nc2ccc(Cl)cc2c(-c2ccccc2)c1C(=O)O (stereo not drawn)
Trypanosoma cruzi [1]
  IC50: 50.4 µM

## CCOC(=O)c1c(CN(CC)CC)nc2ccc(Cl)cc2c1-c1ccccc1
Trypanosoma cruzi [1]
  IC50: 11.6 µM
Trypanosoma cruzi [2]
  IC50: 42.6 µM
Trypanosoma cruzi [3]
  IC50: 33 µM
[4]
  CC50 at 24 h: 480 µM
[5]
  Ratio CC50/IC50: 11.3
[6]
  Ratio CC50/IC50: 14.5

## CCOC(=O)c1c(CN2CCCC2)nc2ccc(Cl)cc2c1-c1ccccc1
Trypanosoma cruzi [1]
  IC50: 10 µM
Trypanosoma cruzi [2]
  IC50: 62.4 µM
Trypanosoma cruzi [3]
  IC50: 40.3 µM
[4]
  CC50 at 24 h: 490 µM
[5]
  Ratio CC50/IC50: 7.8
[6]
  Ratio CC50/IC50: 12.1

## CCOC(=O)c1c(CN(C)Cc2ccccc2)nc2ccc(Cl)cc2c1-c1ccccc1
Trypanosoma cruzi [1]
  IC50: 9.7 µM
Trypanosoma cruzi [2]
  IC50: 128 µM
Trypanosoma cruzi [3]
  IC50: 61 µM
[4]
  CC50 at 24 h: 315 µM
[5]
  Ratio CC50/IC50: 2.5
[6]
  Ratio CC50/IC50: 5.2

## CCOC(=O)c1c(CN2CCCCC2)nc2ccc(Cl)cc2c1-c1ccccc1
Trypanosoma cruzi [1]
  IC50: 8.2 µM
Trypanosoma cruzi [2]
  IC50: 51.3 µM
Trypanosoma cruzi [3]
  IC50: 37.9 µM
[4]
  CC50 at 24 h: 311 µM
[5]
  Ratio CC50/IC50: 6.05
[6]
  Ratio CC50/IC50: 8.2

## CC(=O)NCCCCCCNCc1nc2ccc(Cl)cc2c(-c2ccccc2)c1C(=O)O
Trypanosoma cruzi [1]
  IC50: 3.4 µM
Trypanosoma cruzi [2]
  IC50: 3.1 µM
Trypanosoma cruzi [3]
  IC50: 12.8 µM
[4]
  CC50 at 24 h: 771 µM
[5]
  Ratio CC50/IC50: 248.7
[6]
  Ratio CC50/IC50: 60.2
Trypanosoma cruzi [7]
  fold change (FC): 3
Trypanosoma cruzi [8]
  Activity: Active

## CC(C)NCc1nc2ccc(Cl)cc2c(-c2ccccc2)c1C(=O)O
Trypanosoma cruzi [1]
  IC50: 89.6 µM

## CCOC(=O)c1c(CN2CCOCC2)nc2ccc(Cl)cc2c1-c1ccccc1
Trypanosoma cruzi [1]
  IC50: 85.3 µM
